Article PMC5931369 (Nature chemical biology, 2018)
Several values for one entry are separate records, joined by “and”; a condition that tells them apart may be missing. Identical values can stand only once. Entries after “also recorded” stand apart in the source; their conditions may differ. Values belong to the molecule of their own block, whether it stands above or below them.

Assays:
ptc>dRet^M955T flies = assay: rescue-from-lethality assay in ptc>dRet^M955T flies; format: in vivo, Drosophila; details: drug food, 25°C; for rescue of ptc>dRet^M955T flies to adulthood (% viability): optimal dose
How it was run: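 ptc-gal4,UAS-GFP;UAS-dRetM955T/SM5tub-gal80-TM6B flies were crossed with w−. Embryos were raised for 13 days at 25°C on semi-defined medium carrying compound added from DMSO, 0.1% final. Flies were randomised. % viability = empty pupal cases ÷ total pupal cases. The assay was repeated twice.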

[1] = system: ptc>dRet^M955T flies with or without kinase heterozygous mutations; format: in vivo, Drosophila; details: 23°C
[2] = system: dRet^M955T-expressing wing cells; assay: in vivo cell migration assay in developing wing discs; design: species or system Drosophila; details: for EMT and migration/invasion of dRet^M955T-expressing wing cells: ptc>dRet^M955T wing discs; for effect of reduced Lk6 on suppression of ptc>dRet^M955T cell migration: ptc>dRet^M955T,Lk6^−/+ wing discs, 1 400 µM, 4 200 µM, 9 100 µM, 10 100 µM
How it was run: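 Third-instar larvae were dissected to collect developing wing discs. Discs were fixed in 4% paraformaldehyde in PBS and whole-mounted. GFP-labelled dRetM955T-expressing cells were examined by confocal microscopy. Phospho-Src was immunostained with rabbit anti-Src(pY418).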

765>dRet^M955T flies = assay: wing venation assay; format: in vivo, Drosophila
How it was run: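 UAS-dRetM955T;765-gal4/SM5tub-gal80-TM6B flies were crossed with w– or Lk6−/+ to give 765>dRetM955T or 765>dRetM955T,Lk6−/+ progeny. Progeny were reared for 13 days at 25°C on medium with or without compound (0.1% final DMSO). Adult wings were scored blind for abnormal venation. The assay was repeated twice.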

non-oncogenic w^− flies = assay: whole body toxicity in control, non-transformed flies; format: in vivo, Drosophila; details: fed to control
MKNK1 = MKNK1 (Homo sapiens, UniProt Q9BUB5); assay: Kd measurement; format: binding
How it was run: (§1)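 Competition binding assay: kinases expressed on phage and captured on beads through immobilised active-site-directed ligands. Test compound is premixed with kinase and scored for its ability to compete for the immobilised ligand. An 11-point series, 30,000 to 0.5 nM in 3-fold dilutions, is used for each compound–kinase pair. Kd is fitted by the Hill equation with slope fixed at -1 and averaged over two replicates.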

BRAF = BRAF (Homo sapiens, UniProt P15056); assay: Kd measurement; format: binding; details: cell-free in vitro
How it was run: as §1

TT human MTC cells [3] = assay: soft agar colony formation assay; format: cell-based; details: three weeks, compared with sorafenib and 4
How it was run: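 TT cells were cultured in 0.3% agar with or without test compound for three weeks. Colony formation efficiency = number of growing colonies ÷ cells seeded. The assay was repeated twice.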

RET = RET (Homo sapiens, UniProt P07949); assay: Kd measurement; format: binding
How it was run: as §1

[4] = system: BRAF in HCT-116 and LOVO cells; assay: RAF transactivation assay in human cancer cell lines; format: cell-based; details: two cancer cell lines (HCT-116, LOVO), 1 hour
How it was run: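 HCT-116 cells are kept in DMEM and LOVO cells in DMEM/F12, each with 10% FBS, 2 mM glutamine and antibiotics. Cells are seeded, then treated with test compound for 1 hour after 24 hours. Lysates are BCA-normalised, run on 4–15% gradient SDS-PAGE and immunoblotted for pMEK, pERK1/2 and total MEK.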

TT human MTC cells [5] = assay: signaling pathway activity analysis; format: cell-based; details: 1 µM, 1 hour
How it was run: (§2)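 MZ-CRC-1 or TT medullary thyroid carcinoma cells were exposed for 1 hour to vehicle (0.1% DMSO) or 1 µM test compound. Cells were harvested and immunoblotted for pMEK, total MEK, pERK1/2, total ERK1/2 and pS6.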

MZ-CRC-1 human MTC cells = assay: signaling pathway activity analysis; format: cell-based; details: MZ-CRC-1 cells, 1 µM, 1 hour
How it was run: as §2

toleration assay = format: in vivo, mouse
How it was run: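 Five female athymic nude mice (6 weeks) received escalating oral doses from 0.1 mg/kg/day up to 160 mg/kg/day.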

[6] = pharmacokinetics assay in mice; format: in vivo, mouse
How it was run: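 Male ICR mice (6 weeks) received a single oral dose of 20 mg/kg. Plasma drug concentrations were measured at 0.25, 0.5, 1, 2, 4, 8, 10 and 24 h after dosing.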

TT cells = assay: TT cell xenograft assay in nude mice; format: in vivo, mouse
How it was run: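 Forty female nude mice (6 weeks) received subcutaneous TT cells. At ~120 mm3 tumour volume they were randomised into four arms. Each arm was dosed orally five days per week with vehicle or 10 mg/kg/day compound. Vehicle: Cremophor EL/ethanol (1:1) diluted 4-fold with water.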

[7] = higher doses that rescued ptc>dRet^M955T viability
[8] = low dose, 10 µM final food concentration, 765>dRet^M955T larvae

BRAF, sequence (P15056 whole entry): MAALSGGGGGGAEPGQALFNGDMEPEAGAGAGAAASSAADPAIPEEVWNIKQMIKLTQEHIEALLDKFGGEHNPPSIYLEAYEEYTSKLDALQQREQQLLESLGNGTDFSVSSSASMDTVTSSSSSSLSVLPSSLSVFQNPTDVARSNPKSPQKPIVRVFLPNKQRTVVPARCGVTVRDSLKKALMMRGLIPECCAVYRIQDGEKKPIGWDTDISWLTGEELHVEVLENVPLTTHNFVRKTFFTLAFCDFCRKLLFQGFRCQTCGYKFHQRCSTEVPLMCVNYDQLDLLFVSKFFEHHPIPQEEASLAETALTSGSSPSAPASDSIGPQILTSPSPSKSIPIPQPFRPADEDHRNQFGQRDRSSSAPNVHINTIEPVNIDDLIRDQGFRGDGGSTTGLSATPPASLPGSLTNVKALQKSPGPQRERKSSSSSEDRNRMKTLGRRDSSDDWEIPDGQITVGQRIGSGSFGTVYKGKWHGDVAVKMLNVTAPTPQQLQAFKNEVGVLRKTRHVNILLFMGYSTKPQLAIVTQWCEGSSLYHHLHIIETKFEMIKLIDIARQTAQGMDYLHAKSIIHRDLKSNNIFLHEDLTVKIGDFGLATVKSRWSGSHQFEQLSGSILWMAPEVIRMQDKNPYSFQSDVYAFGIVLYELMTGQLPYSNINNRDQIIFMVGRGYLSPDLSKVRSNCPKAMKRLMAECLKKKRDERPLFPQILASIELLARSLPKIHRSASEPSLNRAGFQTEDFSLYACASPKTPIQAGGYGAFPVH
MKNK1, sequence (Q9BUB5 whole entry): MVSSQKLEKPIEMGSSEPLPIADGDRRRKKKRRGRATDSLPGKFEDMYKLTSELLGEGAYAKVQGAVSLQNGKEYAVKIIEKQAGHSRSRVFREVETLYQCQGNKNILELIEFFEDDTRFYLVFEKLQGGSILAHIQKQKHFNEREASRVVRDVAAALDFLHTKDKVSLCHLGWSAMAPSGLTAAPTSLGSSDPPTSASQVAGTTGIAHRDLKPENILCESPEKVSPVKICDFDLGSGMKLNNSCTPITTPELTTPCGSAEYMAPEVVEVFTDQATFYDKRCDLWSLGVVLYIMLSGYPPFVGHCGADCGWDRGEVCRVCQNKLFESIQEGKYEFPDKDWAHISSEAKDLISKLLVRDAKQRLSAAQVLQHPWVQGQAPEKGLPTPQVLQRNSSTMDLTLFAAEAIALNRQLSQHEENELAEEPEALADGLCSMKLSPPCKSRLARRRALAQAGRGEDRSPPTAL
RET, sequence (P07949 29-1114): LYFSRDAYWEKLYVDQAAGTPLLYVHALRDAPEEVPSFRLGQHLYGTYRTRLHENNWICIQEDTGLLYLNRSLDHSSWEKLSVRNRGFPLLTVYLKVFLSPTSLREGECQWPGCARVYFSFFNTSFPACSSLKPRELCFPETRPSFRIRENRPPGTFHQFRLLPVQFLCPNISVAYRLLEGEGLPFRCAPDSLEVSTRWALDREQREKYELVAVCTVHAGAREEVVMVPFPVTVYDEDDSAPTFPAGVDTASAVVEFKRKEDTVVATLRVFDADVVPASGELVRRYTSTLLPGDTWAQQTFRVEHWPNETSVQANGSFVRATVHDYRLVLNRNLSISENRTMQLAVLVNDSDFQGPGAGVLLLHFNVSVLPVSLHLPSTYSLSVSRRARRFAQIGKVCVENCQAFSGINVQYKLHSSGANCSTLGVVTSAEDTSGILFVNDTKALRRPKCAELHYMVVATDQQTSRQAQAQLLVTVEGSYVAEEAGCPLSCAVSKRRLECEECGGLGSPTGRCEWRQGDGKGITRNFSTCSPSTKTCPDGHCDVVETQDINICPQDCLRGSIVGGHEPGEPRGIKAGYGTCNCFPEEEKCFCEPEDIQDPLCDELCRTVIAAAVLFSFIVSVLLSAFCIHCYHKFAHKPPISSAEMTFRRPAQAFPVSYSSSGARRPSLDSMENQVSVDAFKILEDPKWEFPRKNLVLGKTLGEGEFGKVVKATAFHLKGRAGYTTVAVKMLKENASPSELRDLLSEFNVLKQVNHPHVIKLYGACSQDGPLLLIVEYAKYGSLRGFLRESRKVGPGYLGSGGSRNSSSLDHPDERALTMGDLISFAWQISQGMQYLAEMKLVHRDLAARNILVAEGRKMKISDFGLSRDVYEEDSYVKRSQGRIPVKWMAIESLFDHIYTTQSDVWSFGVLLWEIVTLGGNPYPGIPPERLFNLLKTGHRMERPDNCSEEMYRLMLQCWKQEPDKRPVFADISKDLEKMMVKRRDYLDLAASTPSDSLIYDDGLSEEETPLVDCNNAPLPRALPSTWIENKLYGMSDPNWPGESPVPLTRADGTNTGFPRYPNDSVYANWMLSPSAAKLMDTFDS

Molecule: CNC(=O)c1cc(Oc2ccc(NC(=O)Nc3cccc(C(F)(F)F)c3)cc2)ccn1 [LS1-11-2, N-methyl-4-(4-(3-(3-(trifluoromethyl)phenyl)ureido)phenoxy)picolinamide]
- rescue of ptc>dRet^M955T viability, in words (ptc>dRet^M955T flies): reduced survival

Molecule: CNC(=O)c1cc(Oc2ccc(NC(=O)Nc3cc(C(F)(F)F)ccc3F)cc2)ccn1 [compound 4, 4-(4-(3-(2-fluoro-5-(trifluoromethyl)phenyl)ureido)phenoxy)-N-methylpicolinamide]
- rescue of ptc>dRet^M955T viability, in words (ptc>dRet^M955T flies; listed as LS1-15): more effective than sorafenib
- viability of ptc>dRet^M955T flies ([1]; kinase-proficient control flies): ~ 50% and 50%
- survival to adulthood of ptc>dRet^M955T,Lk6^−/+ flies ([1]; one functional allele of Lk6 removed): 0%
- viability of ptc>dRet^M955T,phl^−/+ flies ([1]; phl (RAF ortholog) heterozygous): 96%
- EMT and migration/invasion of dRet^M955T-expressing wing cells [2]: as effective as sorafenib in suppressing EMT and invasion
- effect of reduced Lk6 on suppression of ptc>dRet^M955T cell migration [2]: reversed suppression
- ectopic wing venation (765>dRet^M955T flies; [7]): did not promote ectopic wing venation
- ectopic wing venation (765>dRet^M955T flies; [8]): stimulated significant excess wing vein material

Molecule: CNC(=O)c1cc(Oc2ccc(NC(=O)Nc3cc(C(F)(F)F)ccc3F)c(F)c2)ccn1 [compound 5, 4-(3-fluoro-4-(3-(2-fluoro-5-(trifluoromethyl)phenyl)ureido)phenoxy)-N-methylpicolinamide]
- rescue of ptc>dRet^M955T viability, in words (ptc>dRet^M955T flies): more effective than sorafenib
- EMT and migration/invasion of dRet^M955T-expressing wing cells [2]: as effective as sorafenib in suppressing EMT and invasion

Molecule: CNC(=O)c1cc(Oc2ccc(NC(=O)c3ccc(Cl)c(C(F)(F)F)c3)cc2)ccn1 [compound 6, 4-(4-(4-chloro-3-(trifluoromethyl)benzamido)phenoxy)-N-methylpicolinamide]
- whole body toxicity (non-oncogenic w^− flies): toxic
- EMT and migration/invasion of dRet^M955T-expressing wing cells [2]: enhanced cell migration

Molecule: CNC(=O)c1cc(Oc2ccc(NC(=O)Nc3cc(C(F)F)ccc3F)cc2)ccn1 [compound 7, 4-(4-(3-(5-(difluoromethyl)-2-fluorophenyl)ureido)phenoxy)-N-methylpicolinamide]
- rescue of ptc>dRet^M955T viability, in words (ptc>dRet^M955T flies): reduced rescue
- rescue of ptc>dRet^M955T viability, in words (ptc>dRet^M955T flies; listed as APS4-54): poor whole animal activity

Molecule: CNC(=O)c1cc(Oc2ccc(NC(=O)Nc3cc(C)ccc3F)cc2)ccn1 [compound 8, 4-(4-(3-(2-fluoro-5-methylphenyl)ureido)phenoxy)-N-methylpicolinamide]
- rescue of ptc>dRet^M955T viability, in words (ptc>dRet^M955T flies): reduced rescue
- rescue of ptc>dRet^M955T viability, in words (ptc>dRet^M955T flies; listed as APS4-35-1): poor whole animal activity

- in vitro MKNK1 binding relative to sorafenib (MKNK1): significantly reduced
- BRAF binding compared to sorafenib and 4 (BRAF): reduced BRAF binding
Molecule: CNC(=O)c1cc(Oc2ccc(NC(=O)Nc3cc(C(F)(F)C(F)(F)F)ccc3F)cc2)ccn1 [compound 9, 4-(4-(3-(2-fluoro-5-(perfluoroethyl)phenyl)ureido)phenoxy)-N-methylpicolinamide]
- rescue of ptc>dRet^M955T viability, in words (ptc>dRet^M955T flies): strongly improved
- effect of reduced Lk6 on suppression of ptc>dRet^M955T cell migration [2]: not affected
- ectopic wing venation (765>dRet^M955T flies; at any dose): failed to promote ectopic wing venation
- colony formation of TT cells in soft agar (TT human MTC cells [3]): strongly suppressed

Molecule: CNC(=O)c1cc(Oc2ccc(NC(=O)Nc3cc(C(F)(C(F)(F)F)C(F)(F)F)ccc3F)cc2)ccn1 [compound 10, 4-(4-(3-(2-fluoro-5-(perfluoropropan-2-yl)phenyl)ureido)phenoxy)-N-methylpicolinamide]
- rescue of ptc>dRet^M955T viability, in words (ptc>dRet^M955T flies): strongly improved
- rescue of ptc>dRet^M955T flies to adulthood (% viability) (ptc>dRet^M955T flies): 84%
- effect of reduced Lk6 on suppression of ptc>dRet^M955T cell migration [2]: not affected
- in vitro MKNK1 binding relative to sorafenib (MKNK1): only a small decrease
- BRAF binding compared to sorafenib and 4 (BRAF): reduced BRAF binding
- RET binding relative to sorafenib (RET): weaker RET binding
- ectopic wing venation (765>dRet^M955T flies; at any dose): failed to promote ectopic wing venation
- drug concentration required to transactivate BRAF relative to sorafenib [4]: ~ 30 fold
- RAS pathway signaling (TT human MTC cells [5]): strongly inhibited
- RAS pathway signaling (MZ-CRC-1 human MTC cells): strongly inhibited
- colony formation of TT cells in soft agar (TT human MTC cells [3]): strongly suppressed
- signs of clinical distress (weight loss, discharges, morbidity) (toleration assay; female athymic nude mice, oral dose escalated from 0.1 up to 160 mg/kg/day): no such signs were observed
- toxic effects after oral dosing (toleration assay; single oral dose of 160 mg/kg): did not cause detectable toxic effects
- treatment-related clinical signs following dosing ([6]; 20 mg/kg orally, male ICR mice): No treatment-related clinical signs were observed
- concentration in blood plasma ([6]; 20 mg/kg p.o., male ICR mice): approximately 10 µM
- half-life ([6]; male, ICR, mouse, plasma, po, 20 mg/kg): 5.6 h
- partial or complete responses, share of dosed mice (TT cells; 10 mg/kg/day p.o. five days per week, day 30, female nude mice): 75%
- growth of established TT tumors (TT cells; 10 mg/kg/day p.o. five days per week, subcutaneous xenograft, nude mice): far more potently than sorafenib or cabozantinib
- body weight of dosed mice (TT cells; 10 mg/kg/day p.o., after 30 days): no effect; also recorded: did not affect body weight

Molecule: CNC(=O)c1cc(Oc2ccc(NC(=O)Nc3ccc(Cl)c(C(F)(F)F)c3)c(F)c2)ccn1 [regorafenib, 4-(4-(3-(4-chloro-3-(trifluoromethyl)phenyl)ureido)-3-fluorophenoxy)-N-methylpicolinamide, reference compound]
- rescue of ptc>dRet^M955T viability, in words (ptc>dRet^M955T flies): only moderate

Molecule: CC(=O)Nc1cccc(-n2c(=O)n(C3CC3)c(=O)c3c(Nc4ccc(I)cc4F)n(C)c(=O)c(C)c32)c1 [trametinib, reference compound]
- rescue of ptc>dRet^M955T viability, in words (ptc>dRet^M955T flies): only moderate
- ectopic wing venation (765>dRet^M955T flies; 1 µM, 765>dRet^M955T adults): strongly suppressed ectopic venation
- wing defects (enhanced wing venation, poor wing structure) (765>dRet^M955T flies; 765>dRet^M955T,Lk6^−/+ flies): suppressed

Molecule: N-methyl-4-(4-(3-(3-(trifluoromethyl)phenyl)ureido)phenoxy)picolinamide [sorafenib, reference compound]
- rescue of ptc>dRet^M955T viability, in words (ptc>dRet^M955T flies): only moderate
- rescue of ptc>dRet^M955T flies to adulthood (% viability) (ptc>dRet^M955T flies): ~ 5% and 5%
- EMT and migration/invasion of dRet^M955T-expressing wing cells [2]: suppressed both EMT and migration
- effect of reduced Lk6 on suppression of ptc>dRet^M955T cell migration [2]: reversed suppression
- ectopic wing venation (765>dRet^M955T flies; [7]): did not promote ectopic wing venation
- ectopic wing venation (765>dRet^M955T flies; [8]): stimulated significant excess wing vein material
